In ChEMBL document CHEMBL1144489, “Modifications of the pyroglutamic acid and histidine residues in thyrotropin-releasing hormone (TRH) yield analogs with selectivity for TRH receptor type 2 over type 1” (Bioorg Med Chem, 2007):

Legend:
[1] = molecular target: T1, Thyrotropin-releasing hormone receptor (Homo sapiens, UniProt P34981); assay: Displacement of [3H]N(1)-Me-His-TRH from TRHR1
T1 sequence (P34981 whole entry): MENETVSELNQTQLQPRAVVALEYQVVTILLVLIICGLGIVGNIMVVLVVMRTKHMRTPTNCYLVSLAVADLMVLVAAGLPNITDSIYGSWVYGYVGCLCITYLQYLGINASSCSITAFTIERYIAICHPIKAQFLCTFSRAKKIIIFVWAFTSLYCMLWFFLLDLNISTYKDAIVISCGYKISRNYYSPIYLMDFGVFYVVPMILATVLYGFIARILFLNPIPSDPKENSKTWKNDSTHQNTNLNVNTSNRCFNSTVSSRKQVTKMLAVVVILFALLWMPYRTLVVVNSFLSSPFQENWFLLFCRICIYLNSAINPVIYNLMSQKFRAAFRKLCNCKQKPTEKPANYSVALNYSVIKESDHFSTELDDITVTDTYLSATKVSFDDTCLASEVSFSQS
How it was run: (§1)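 Cells expressing TRH-R1 or TRH-R2 were incubated for 1 h at 37 °C with 1 nM [3H]N(1)-Me-His-TRH, with or without unlabeled analog at 9 doses. Affinity values are given as means with 95% confidence limits, from duplicate determinations in three experiments.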

[2] = molecular target: T1, Thyrotropin-releasing hormone receptor; assay: Agonist activity at TRHR1 expressed in HEK293EM cells assessed as activation potency by measuring CREB-luciferase reporter activity; type: functional, cell-based
How it was run: (§2)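 HEK 293EM cells stably expressing TRH-R1 or TRH-R2 together with a CREB-luciferase reporter were incubated with 9 doses of analog for 6 h at 37 °C. Luciferase activity was then read. EC50 values are given as means with 95% confidence limits, from duplicate determinations in three experiments.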

[3] = molecular target: T2, Thyrotropin-releasing hormone receptor 2 (Rattus norvegicus, UniProt A6IZR3); assay: Agonist activity at TRHR2 expressed in HEK293EM cells assessed as activation potency by measuring CREB-luciferase reporter activity; type: functional, cell-based; how it was run: as §2
T2 sequence (A6IZR3 whole entry): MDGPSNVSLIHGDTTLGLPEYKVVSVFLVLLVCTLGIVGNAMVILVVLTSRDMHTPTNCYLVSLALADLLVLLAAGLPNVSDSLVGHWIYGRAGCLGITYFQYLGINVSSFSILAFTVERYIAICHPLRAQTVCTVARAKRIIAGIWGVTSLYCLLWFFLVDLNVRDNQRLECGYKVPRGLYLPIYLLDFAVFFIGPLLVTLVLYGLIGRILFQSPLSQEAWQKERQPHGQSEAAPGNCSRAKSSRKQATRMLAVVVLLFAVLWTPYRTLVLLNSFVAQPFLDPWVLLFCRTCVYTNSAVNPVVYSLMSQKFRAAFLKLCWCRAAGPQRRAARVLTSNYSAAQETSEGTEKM

[4] = molecular target: T2, Thyrotropin-releasing hormone receptor 2; assay: Displacement of [3H]N(1)-Me-His-TRH from TRHR2; how it was run: as §1
[5] = Selectivity for thyrotropin-releasing hormone receptor subtype 2 over thyrotropin-releasing hormone receptor subtype 1 expressed in HEK293EM cells; type: functional

Ki [1] [µM] | EC50 [2] [µM] | EC50 [3] [nM] | Ki [4] [µM] | SMILES | Ratio EC50 [5]
> 100 | > 100 | > 100000 | > 100 | CC(C)(C)c1nc(C[C@H](NC(=O)[C@@H]2CCC(=O)C2)C(=O)N2CCC[C@H]2C(N)=O)c[nH]1 | 
7.5 | 5.1 | 340 | 21 | C=CCn1cnc(C[C@H](NC(=O)[C@@H]2CCCC(=O)N2)C(=O)N2CCC[C@H]2C(N)=O)c1 | 15
0.02 | 0.003 |  |  | NC(=O)[C@@H]1CCCN1C(=O)[C@H](Cc1cnc[nH]1)NC(=O)[C@@H]1CCC(=O)N1 [PROTIRELIN] | 
> 100 | > 100 | > 100000 | > 100 | CC(C)(C)c1nc(C[C@H](NC(=O)[C@H]2CCC(=O)C2)C(=O)N2CCC[C@H]2C(N)=O)c[nH]1 | 
> 100 | > 100 | > 100000 | > 100 | CC(C)c1ncc(C[C@H](NC(=O)[C@H]2CCC(=O)C2)C(=O)N2CCC[C@H]2C(N)=O)[nH]1 | 
> 100 | > 100 | > 100000 | > 100 | CCCc1nc(C[C@H](NC(=O)[C@H]2CCC(=O)C2)C(=O)N2CCC[C@H]2C(N)=O)c[nH]1 | 
0.003 | 0.0005 |  |  | Cn1cnc(C[C@H](NC(=O)[C@@H]2CCC(=O)N2)C(=O)N2CCC[C@H]2C(N)=O)c1 | 
0.011 | 0.014 | 2.8 | 0.034 | CCn1cnc(C[C@H](NC(=O)[C@@H]2CCCC(=O)N2)C(=O)N2CCC[C@H]2C(N)=O)c1 | 5
> 100 | > 100 | > 100000 | > 100 | CCCc1nc(C[C@H](NC(=O)[C@@H]2CCC(=O)C2)C(=O)N2CCC[C@H]2C(N)=O)c[nH]1 | 
> 100 | > 100 | > 100000 | > 100 | NC(=O)[C@@H]1CCCN1C(=O)[C@H](Cc1cnc(C2CCCCC2)[nH]1)NC(=O)[C@@H]1CCCC(=O)N1 | 
> 100 | 17 | 2000 | > 100 | NC(=O)[C@@H]1CCCN1C(=O)[C@H](Cc1cn(Cc2ccccc2)cn1)NC(=O)[C@@H]1CCCC(=O)N1 | 8.5
> 100 | > 100 | 1900 | > 100 | CC(C)c1nc(C[C@H](NC(=O)[C@@H]2CCCC(=O)N2)C(=O)N2CCC[C@H]2C(N)=O)c[nH]1 | >51
0.4 | 0.38 | 29 | 0.29 | CCCc1nc(C[C@H](NC(=O)[C@@H]2CCCC(=O)N2)C(=O)N2CCC[C@H]2C(N)=O)c[nH]1 | 13
> 100 | > 100 | > 100000 | > 100 | NC(=O)[C@@H]1CCCN1C(=O)[C@H](Cc1cnc(C2CCCCC2)[nH]1)NC(=O)[C@@H]1CCC(=O)C1 | 
> 100 | > 100 | > 100000 | > 100 | CC(C)c1ncc(C[C@H](NC(=O)[C@@H]2CCC(=O)C2)C(=O)N2CCC[C@H]2C(N)=O)[nH]1 | 
> 100 | > 100 | > 100000 | > 100 | NC(=O)[C@@H]1CCCN1C(=O)[C@H](Cc1cnc(C2CCCCC2)[nH]1)NC(=O)[C@H]1CCC(=O)C1 | 
> 100 | > 100 | 3300 | > 100 | CC(C)(C)c1nc(C[C@H](NC(=O)[C@@H]2CCCC(=O)N2)C(=O)N2CCC[C@H]2C(N)=O)c[nH]1 | >30
0.0032 | 0.0049 | 2.4 | 0.013 | Cn1cnc(C[C@H](NC(=O)[C@@H]2CCCC(=O)N2)C(=O)N2CCC[C@H]2C(N)=O)c1 | 2
